# In the library only some 3.7% were active in any assay of this set; here they are far more common.
# eIF4E-4G inh: eIF4E–eIF4G protein interaction inhibitors, primary screen, biochemical, uHTS, TR-FRET, eIF4GI fragment; Eukaryotic translation initiation factor 4E (Mus musculus) + Eukaryotic translation …; TR-FRET eIF4E-eIF4GI(517-606) binding, 2 h; inhibition, % at 21.7 µM; 0.37% of 220,000 active; AID 782, 2007;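 further: 0% = full FRET control wells and 100% = background wells lacking eIF4GI fragment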
# EBV gp42 block: Epstein-Barr virus gp42 inhibitors, primary screen, biochemical, uHTS, fluorescence polarization; Glycoprotein 42 (Epstein-Barr virus (strain AG876)), Q1HVG2; Fluorescence polarization binding assay, mP read-out; inhibition, % (tested at 21.74 µM); 0.42% of 220,000 active; AID 1085, 2008; in the data active means inhibition above about 50%
# RBBP9 inh: human RBBP9 inhibitors, primary screen, biochemical, fluorescence polarization, FP-Rh probe, HTS; Serine hydrolase RBBP9 (Homo sapiens), O75884; inhibition, % at 7.94 µM; recombinant RBBP9; 0.2% of 220,000 active;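 active means inhibition above the campaign mean of all tested compounds plus 3 SD, cut at about 14% in these data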;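 further: plate controls were DMSO wells with RBBP9 for no effect and wells lacking RBBP9 protein for full effect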
#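 Material: RBBP9 protein. Amount: RBBP9 at 2.5 µM in dispensed solution, before mixing. Schedule: 30 min then 45 min, 25 °C. Medium: Tris buffer pH 8.0, NaCl, Pluronic. Measured by: fluorescence polarization. Measure: percent inhibition from mP, scaled between DMSO and no-protein wells. Replication: one well per compound.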
# NCF1 inh: p47phox/p22phox peptide binding inhibitors, primary screen, biochemical, uHTS, NADPH oxidase regulatory subunit; Neutrophil cytosol factor 1 (Homo sapiens), P14598; fluorescence polarization, 2 h; inhibition, % at 24.7 µM; 0.53% of 220,000 active;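 further: 0% = p47phox with labelled peptide and 100% = labelled peptide alone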
# WT yeast gro inh: growth inhibition of WT strain, primary screen, mitochondrial fusion inhibitor project, WT and mutant strains, chemical genetic; mitochondrial fusion phenotypic screen; inhibition, % at 10 µM; 2.1% of 190,000 active; AID 1362, 2008; in the data active means inhibition above about 58%; tested in S. cerevisiae
# 14-3-3 Bad PPI: inhibitors of 14-3-3 zeta/Bad binding, primary screen, biochemical, TR-FRET, bovine 14-3-3 zeta. 0.71% of 220,000 active. inhibition, % at 21.7 µM. TR-FRET 14-3-3zeta/Dy647-pBad peptide displacement, 1 h;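 active means inhibition above about 70%, limit read from the data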;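 further: 0% = full 14-3-3 plus peptide FRET controls and 100% = background without 14-3-3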
# * = called active by the depositor; nt = not tested or not shown; [ ] = another dose, or the depositor's remark.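 How the source made its calls, unless noted: active means inhibition above about 30% (limit read from the data); inactive means the rest.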
SMILES,eIF4E-4G inh,EBV gp42 block,RBBP9 inh,NCF1 inh,WT yeast gro inh,14-3-3 Bad PPI
O=C(CCC(=O)N/N=C/c1cc(Cl)cc(Cl)c1O)NCc1ccccc1,-1,-5,-6,-4,-4,-21
Cc1nc(NC(=O)c2ccccc2)sc1-c1csc(Nc2ccc(Cl)cc2)n1,-3,6,-4,-22,17,70*
O=C(NCc1ccc(F)cc1)C(Cc1ccccc1)n1cccc1 (configuration not stated),-4,2,-8,-7,nt,-5
Cc1ccc(-c2cc(C(=O)N3N=C(C(F)F)CC3(O)C(F)F)c3ccccc3n2)cc1C (configuration not stated),4,3,-10,-1,92*,8
O=C(COC(=O)c1ccc(S(=O)(=O)N2CCCC2)cc1)NCc1ccco1,2,2,-7,-2,nt,4
C/C(=N/N=C1\SCC(=O)N1c1ccccc1)c1ccc(C)cc1,2,-16,-5,-8,nt,0
CC(=O)c1sc2nsc(SCCN3CCCC3)c2c1N,0,4,1,-12,nt,0
CC(C)c1ccc(NC(=S)NCc2cccs2)cc1,4,-6,9,-3,67*,-22
C=CCNC(=S)NN=C1CCCCCCC1,3,-7,3,3,60*,-5
Cc1cc(N2CCOCC2)nc2ccccc12,3,-7,-4,-9,-3,0
CN1CCN(Cc2nc3ccccc3c(=O)n2Cc2nc(-c3ccc([N+](=O)[O-])cc3)cs2)CC1,-2,1,0,2,-5,7
CCn1c(C(=O)N2CCc3ccccc3C2)cc2oc3ccccc3c21,8,-4,-9,0,78*,-3
Cc1ccc(S(=O)(=O)N2CCOCC2)cc1C(=O)c1nccn1C,0,-7,-9,-1,8,-7
CC1=C(C#N)S(=O)(=O)C(C#N)C(c2ccccc2)C1 (configuration not stated),95*,-5,-10,-29,nt,-3
Cc1nnc(SCc2ccccc2)[nH]c1=O,-2,0,-6,-4,-5,-1
CCN(CC)S(=O)(=O)c1cnccc1N1CCN(c2cccc(Cl)c2)CC1,0,5,-2,0,58*,7
CN(C)CC(=O)c1ccc(-c2ccccc2)cc1,-11,-3,-8,44*,-7,-15
Cc1nc(N2CCCCC2C)c2c(C)c(C(=O)Nc3cccc(C(F)(F)F)c3)sc2n1 (configuration not stated),0,-5,-3,-6,68*,3
COCCCNC(=S)NC1CC2CCCC(C1)N2Cc1ccco1 (configuration not stated),5,-5,-1,1,99*,-1
CS(=O)(=O)Nc1cccc(C2=NN(S(C)(=O)=O)C(c3ccc4c(c3)OCO4)C2)c1 (configuration not stated),0,-14,-5,-67,3,-10
O=C(NNS(=O)(=O)c1ccccc1Cl)c1nn(-c2ccc(F)cc2)ccc1=O,3,-6,0,-5,nt,-3
CCn1c(=NC(=O)C2COc3ccccc3O2)sc2c(C)ccc(OC)c21 (configuration not stated),90*,5,-7,13,nt,-6
O=C(CNCC1CCCCC1)Nc1ccccc1N1CCCCC1,-3,-1,-1,-7,-15,80*
C=CCNCC(O)COc1ccc(C(C)=O)cc1OC (configuration not stated),3,-6,-3,4,nt,33
COC(=O)c1cc2n3ccccc3c(C)c(-c3ccccc3)c-2c1C(=O)OC,6,103*,4,53*,-12,-15
SMILES,eIF4E-4G inh,EBV gp42 block,RBBP9 inh,NCF1 inh,WT yeast gro inh,14-3-3 Bad PPI
CSc1ccc(NC(=O)c2cccnc2)cc1C#N,4,-5,-4,-3,11,4
CCCCN(C)S(=O)(=O)c1ccc(C(=O)N(CCN(C)C)c2nc3ccc(C)cc3s2)cc1,-3,4,-6,-2,3,-11
COc1cc2c(C)nc3c(c(C)nn3-c3ccccc3)c2cc1OC,0,1,-6,-6,-2,-1
CC(C)(C)c1ccc(/C=C/C(=O)N2CCCCC2)cc1,7,-14,9,-6,36,-1
O=c1cc(-c2ccccc2)nc(SCc2ccccc2F)[nH]1,2,1,-12,-7,0,1
CC(C)(C)CN1CCNC(=O)C1CC(=O)NCCN1CCCc2ccccc21 (configuration not stated),-1,1,7,4,3,-11
C=CCn1c(=O)/c(=C/c2ccc(O)cc2)s/c1=C(/C#N)c1nnc2n1CCCCC2,10,-135,7,-108,-18,-18
CC(=O)N(C)c1ccc(N=Nc2c(C)[nH]n(C(N)=S)c2=O)cc1,0,-8,-4,1,23,-13
COc1ccc(-c2ccc(-c3nnn(CC(=O)N4CCOCC4)n3)cc2)cc1,-7,-21,-5,-12,-1,44
COc1ccc(/C=C2\C(=O)NC(=S)N2C(=O)c2ccc(F)cc2)cc1,7,-206,-5,-157,16,89*[fluorescence artefact?]
O=C1c2cccc3cccc(c23)C(=O)N1Cc1cccnc1,-1,-3,2,-1,nt,3
CCOC(=O)C1=C(C)NC(=S)NC1c1ccc(-c2ccc(Cl)cc2)o1 (configuration not stated),-1,-15,-11,-52,66*,-12
CCOC(=O)C1CCCN(C(=O)c2csc(-c3ccc4c(c3)CCO4)n2)C1 (configuration not stated),0,-2,-9,5,nt,-2
Cc1cc(OCCCn2ccnc2)cc(C)c1Cl,9,-4,-9,-7,66*,24
CCCn1nnc(NC(=S)NC(=O)c2ccc(-c3ccc(Br)cc3)o2)n1,1,-4,-11,-12,nt,0
O=c1c2ccccc2nc(/C=C/c2ccc([N+](=O)[O-])o2)n1CCCO,7,-21,-6,35*,65*,-5
Clc1ccc2oc(-c3ccccc3)cc(=NCCCN3CCOCC3)c2c1,0,-8,-12,-1,63*,3
CCOc1nc(-c2ccncc2)nc2ccccc12,2,0,3,-23,19,8
CCN(CC)C(=O)C1CCCN(Cc2ccccc2F)C1 (configuration not stated),-10,-17,-4,0,-2,47
CC1=C(C#N)C(=O)NC(=O)/C1=C\c1ccc(-c2ccc(C)cc2[N+](=O)[O-])o1,33*,21,-1,-6,1,48
